This note sets out measurements from the EternaBench riboswitch data.

The data set relates to MS2 coat protein. The data set is described as follows: apparent Kd, MS2 coat protein; higher = weaker binding; RNA-MaP array; FMN 200 µM where present. In outline:
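Designs were transcribed by stalled E. coli RNA polymerase on Illumina sequencing-chip clusters. They were titrated with SNAP-549-labelled MS2 coat protein from 0.7 or 1.5 nM, doubling to 3 µM, in 100 mM Tris-HCl pH 7.5, 80 mM KCl, 4 mM MgCl2, BSA, DTT, yeast tRNA and Tween-20, without and then with constant ligand. The apparent Kd is the median of filtered per-cluster fits after normalisation of green signal to red-channel RNA signal and control-cluster median Fmax.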

Setting [1] is: designed as: OFF switch for flavin mononucleotide, no ligand.
Where [2] appears, read: ligand present: flavin mononucleotide, designed as: OFF switch for flavin mononucleotide.
Where [3] appears, read: designed as: ON switch for flavin mononucleotide, no ligand.
Where [4] appears, read: ligand present: flavin mononucleotide, designed as: ON switch for flavin mononucleotide.

As for “GGAUAGGACAGAGGAUAUACGUGCUAGACAUACUAGCAAAAUUUCCUCACAUGAGGAUCACCCAUGUAGAAGGCUGUCCUAUCG”, the “apparent Kd” value runs as follows: under setting [1], 18.7 nM; under setting [2], 440 nM.
On to “UAUAUUAUUAUAGGAUAUGGAUAUGAUGCAUAUCCAGAAGGGUGAUUAUAAUAUUUUCUGUACAUGAGGAUCACCCAUGUUUAU”, for which the “apparent Kd” value amounted to 141 nM under setting [3] and 41.6 nM under setting [4].
For the sequence “AGUUCACAUGAGGAUCACCCAUGUCAGGAUAUCGACUGAACAGCUUCGGCUGUUCAGUCGAGAAGGGACAAUUA”, the “apparent Kd” value is, setting by setting: under setting [1], 46.5 nM; under setting [2], 104 nM.
With “UAAUCUCAGAUAGGAUAUAUAGGAUGAUUUAAGACUGAACAUGAGGAUCACCCAUGUGAUUAUCUGUAGAAGGAUCAAUGACCC”, the “apparent Kd” value is, setting by setting: under setting [3], 389 nM; under setting [4], 348 nM.
“CUUAGUAUCUAGGAUAUCUAGUACAUAGUAUCUAGAGAAGGAGAUACAUGAGGAUCACCCAUGUUCUGUGAUCU”: the “apparent Kd” value was 272 nM under setting [1] and 40.4 nM under setting [2].
For “CUAAAAGUCGAGGAUAUGCACCGGCUUUCUGACGCAGAAGGCGACACAUGAGGAUCACCCAUGUCGGUACGCGA”, in that order: 13.7 nM and 15.8 nM.
Taken in the same sequence, the figures for “CGAUAACAUAGUUAUCCGUAGCGAACAUGAGGAUCACCCAUGUAGGAUAUGUUACUAAACUAGUAACAGAAGGACAUGAGUCUU” were 34.9 nM and 263 nM.
Take “UUUAUAAAUUAGAAGGCGAGAUGAAUUACAAUAGACAUGAGGAUCACCCAUGUGUAUUCAUGUCUUGAGGAUAUAGUCAUAUAU”: the “apparent Kd” value came to 118 nM under setting [3] and 58.1 nM under setting [4].
For “AAUAACAGAGGAUAUACUAUUUUAUGUAUUUAUUAUUUUAAACAUGAGGAUCACCCAUGUAGAAGGCUGAGUAA”, the “apparent Kd” value is, setting by setting: under setting [1], 23.8 nM; under setting [2], 21.3 nM.
Taken in the same sequence, the figures for “UGUGUGAGACAGGAUAUGCCGGAUGAAUUGCUGGUAGAAGGGUCUACAUGAGGAUCACCCAUGUGGCCGGUUGG” were 16.8 nM and 24.8 nM.
In the case of “AUAUAACAUGAGGAUCACCCAUGUCAACAAAGUCGAGGAUAUGGGCAAAUAAAAUAAGAACCAGAAGGCGAAUAAU”, the “apparent Kd” value came to 291 nM under setting [3] and 51.9 nM under setting [4].
As for “UUAUUAUAUGUAGGAUAUGCAUAUUAUUAUUGUGCAGAAGGACAUGAGGAUCACCCAUGUAUAUUAUUAUUAUAUAUUAUAUAU”, the “apparent Kd” value is 30.9 nM under setting [1] and 49.7 nM under setting [2].
For “UUGAUGUGAGGAUAUGUGAUCUGCCUUCUAUAUAGAUGAUUACAGAAGGCACAUGAGGAUCACCCAUGUAGAUC”, in that order: 78.5 nM and 58.9 nM.
For “AAGAAGUCAGGAUAUGCAUGGCGGGACUUGCGUCGUGGCGUGCAGAAGGGACAUGAGGAUCACCCAUGUAAAGA”, in that order: 49.4 nM and 41.7 nM.
As for “UUGAUGUCAUCAGGAUAUAGUAUUUAAGACAUAUCUUCUUUCAAACAUGAGGAUCACCCAUGUCGCUAGAAGGGAUUAUUGAUU”, the “apparent Kd” value came out at 16.8 nM under setting [1] and 13 nM under setting [2].
On to “UUGGACGUCGUAGGAUAUGUAGGAUAUUCCUACAUGAGGAUCACCCAUGUUGACAUGGAAGAAGGACUGAAGGACGAUGUCCAU”, for which the “apparent Kd” value is, setting by setting: under setting [3], 763 nM; under setting [4], 22.9 nM.
As to “GGUACUCAAAGAGUACCAAUACGAACAUGAGGAUCACCCAUGUAGGAUAUAAAACCGCCGGAGUAUUAGAAGGACAUGUGCCUA”, the “apparent Kd” value runs as follows: under setting [1], 11.5 nM; under setting [2], 10.5 nM.
With “GCUGGGUCAGGAUAUACAGGGUCGAAAGAUCUGUGAUACCUACAUGAGGAUCACCCAUGUAGAAGGGACUGGGC”, the “apparent Kd” value reads like this: under setting [1], 15.7 nM; under setting [2], 38.1 nM.
As for “UGUGUGAGACAGGAUAUGCCGGAUAUAGUACUGGUAGAAGGGUCUACAUGAGGAUCACCCAUGUGGCCGGCCGG”, the “apparent Kd” value by setting is: under setting [1], 16.8 nM; under setting [2], 25 nM.
“CCUGACGCAUCAGGAUAUGCUUACAUCCAUGUUGCAGAAGGGAUGCGUUCUGAAAACAUGAGGAUCACCCAUGUAAGCGGCCAA”: the “apparent Kd” value by setting is: under setting [3], 82 nM; under setting [4], 52.2 nM.
Turning to “CACCGUUAGUGAGGAUAUCUUACAUGAGGAUCACCCAUGUAAUAAAUGAGAAUUUCGGAUGUAUUAGAGAAGGCACAAAUCGGC”, the “apparent Kd” value came to 25.1 nM under setting [1] and 24.3 nM under setting [2].
Consider “GCCAUCGCAUGAGGAUAUGCUCCGGUUUCCGGAGCAGAAGGCAUGUCGUAAGACAUGAGGAUCACCCAUGUAGUCAAGAUGGCA”, for which the “apparent Kd” value was found to be 912 nM under setting [3] and 41.5 nM under setting [4].
As for “AAUUCGGCAGGAUAUACAUGAGGAUCACCCAUGUAAAUUUUUCGUUUAACUUGAAUGUGUAGAAGGGCCAUUUA”, the “apparent Kd” value under setting [2] came out at 22.6 nM.
As for “GUCAUGUUAGGAUAUCUGGCAUGUGACUUCGGUCACUGUCCAGAGAAGGAACAUGAGGAUCACCCAUGUUGGAC”, the “apparent Kd” value was determined as 75.1 nM under setting [1] and 57.1 nM under setting [2].
Turning to “UUCGAGUAGCAAGGAUAUCUUAUUUAGAUUUUAAGAGAAGGUGCUUCACAGCUACAUGAGGAUCACCCAUGUCUUUCUUCUUAU”, the “apparent Kd” value worked out at 35.6 nM under setting [3] and 26.3 nM under setting [4].
“GAGCGAAAGCUCAAUGUCGAUAGCAGAAGGAUAUGAAAACAUGAAAUAACAUGAGGAUCACCCAUGUAGGAUAUGCUAUCGACU”: the “apparent Kd” value by setting is: under setting [1], 7.41 nM; under setting [2], 14 nM.
Turning to “GGCGGACGAAACAUGAGGAUCACCCAUGUGUUAUAAUUAAUAUAGGAUAUGUUUAUACUUUUUGGGCAGAAGGAUGAUAAUGCC”, the “apparent Kd” value by setting is: under setting [3], 18.5 nM; under setting [4], 16.2 nM.
As to “CCCAAACUUGGGCUUGGUGGUGCAUAGGAUAUCCUUGAACAUGAGGAUCACCCAUGUGCAACUGUGGAGAAGGGUGCAGGGCCU”, the “apparent Kd” value was 362 nM under setting [3] and 88.4 nM under setting [4].
As for “UGGUACUAGGGAGGAUAUGGGAAGAUACAUGAGGAUCACCCAUGUUUAAGAAUGCUGAGAGGCAACUAGAAGGCCCUAGUACCU”, the “apparent Kd” value turned out to be 439 nM under setting [3] and 20.9 nM under setting [4].
Regarding “CCUUGACAUGAGGAUCACCCAUGUGAGGAUAUAGAAUACUUCAUACACUGACCUCCUUCUAGAAGGCACAUCUC”, the “apparent Kd” value was 15.3 nM under setting [1] and 15.1 nM under setting [2].
On to “GGAUCGAGUGUGAGGAUAUGCUGGUCCUUGGAUCAGCAGAAGGCACAUGAGGAUCACCCAUGUGAAGACGGUCC”, for which the “apparent Kd” value by setting is: under setting [1], 32.3 nM; under setting [2], 201 nM.
For “AGCGCUACGGAAUCAAGGGCAGGCAGAAGGAGCACAUGAGGAUCACCCAUGUGAUCCAGGGAUGGCUAGGAUAUGCGCGCCACG”, in that order: 26.4 nM and 26.5 nM.
Turning to “CUGUUAUAGGUCCAGAAUUACAACAUGAGGAUCACCCAUGUGCAGGAUAUCGGGUUGAUAGGCGCCGAGAAGGGUAUAGUCACG”, the “apparent Kd” value by setting is: under setting [1], 75.8 nM; under setting [2], 70.8 nM.
As for “AGGAGACAUGAGGAUCACCCAUGUGCACGUGGAGGAGGAUAUGCUAGUAGAAGAUAGAAAGCAGAAGGCCUAAGAA”, the “apparent Kd” value came out at 69.2 nM under setting [3] and 80.5 nM under setting [4].
For “GACUUGGCUACAUGAGGAUCACCCAUGUUUGACUGGAUCGAUCAGGAUAUAGUGAUUUGCAACAAUUAGAAGGGAUAUUUACGG”, in that order: 49.8 nM and 51.6 nM.
For “AAGAGGUGAGGAUAUCGAAGAAGAAGAAGAAGAAGAAGAAACGAGAAGGCACAUGAGGAUCACCCAUGUAAGAA”, the “apparent Kd” value was found to be 22.5 nM under setting [1] and 19.9 nM under setting [2].
Turning to “CGCUAGGAUGGGUCUAAUGGACCUCAGGAUAUGCUUGUACAUGAGGAUCACCCAUGUAACAUUGUGCAGAAGGGAGGAUCCACG”, the “apparent Kd” value was 8.82 nM under setting [3] and 4.57 nM under setting [4].
